According to paper PMC5034689 (Molecular Metabolism, 2016):

Key:
DIO mice [1] = assay: Single dose of TNP in DIO mice; format: in vivo
In short: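 Chow-fed lean or DIO mice (n = 4/group) received one 20 mg/kg injection, were fasted 5 h, then given GTT (glucose 2 g/kg i.p., tail-vein glucometer from time 0). Mice were then sacrificed for tissues and cardiac-puncture serum. Insulin was measured by ultra-sensitive ELISA and TAG by a metabolic core. Akt S473 was immunoblotted (T308 also in IWAT), with densitometry n = 3.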

IP6Ks = details: cited from earlier work
MIN6 cells = details: cited from earlier work
CYP3A4 = CYP3A4 (Homo sapiens, UniProt P08684); assay: CYP450 inhibition in human hepatic microsomes, CYP3A4; format: in vitro ADME; details: liver microsomes, probe midazolam (hydroxylation to 1′-hydroxymidazolam)
Sequence of CYP3A4 (P08684 whole entry): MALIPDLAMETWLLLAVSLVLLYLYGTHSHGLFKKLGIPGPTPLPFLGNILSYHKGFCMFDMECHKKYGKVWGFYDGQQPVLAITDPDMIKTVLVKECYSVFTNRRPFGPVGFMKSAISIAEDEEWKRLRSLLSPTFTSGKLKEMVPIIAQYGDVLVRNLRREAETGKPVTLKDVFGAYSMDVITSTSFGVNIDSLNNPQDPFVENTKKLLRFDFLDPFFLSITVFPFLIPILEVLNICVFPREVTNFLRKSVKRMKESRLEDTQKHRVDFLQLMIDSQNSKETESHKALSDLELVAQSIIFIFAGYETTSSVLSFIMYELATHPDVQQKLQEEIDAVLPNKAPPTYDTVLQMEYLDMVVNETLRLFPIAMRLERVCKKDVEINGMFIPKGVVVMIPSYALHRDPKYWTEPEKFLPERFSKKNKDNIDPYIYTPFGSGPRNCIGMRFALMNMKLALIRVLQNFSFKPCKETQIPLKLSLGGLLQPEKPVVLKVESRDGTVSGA

HFD-fed mice = assay: Long-term TNP for protection against DIO; format: in vivo, C57BL6 mice
In short: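 Male C57BL6 mice, chow-fed to 2 months of age, started HFD together with daily injections (10 mg/kg; vehicle DMSO:Tween 80:water 1:1:8) for 10 weeks, n = 6/group, 23 °C. Body weight was recorded weekly. In week 5, CLAMS ran 36 h acclimatization then 48 h of VO2, VCO2 and locomotor recording. RER = VCO2/VO2, and EE was normalized to lean mass. Week-7 food intake was measured by BioDAQ (2 days acclimatization, 4 days recorded).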

[2] = system: human promyelocytic leukemia (HL60) cells; details: cited from earlier work
CYP2D6 = CYP2D6 (Homo sapiens, UniProt P10635); assay: CYP450 inhibition in human hepatic microsomes, CYP2D6; format: in vitro ADME; details: liver microsomes, probe bufuralol (hydroxylation to 4′-hydroxybufuralol)
Sequence of CYP2D6 (P10635 whole entry): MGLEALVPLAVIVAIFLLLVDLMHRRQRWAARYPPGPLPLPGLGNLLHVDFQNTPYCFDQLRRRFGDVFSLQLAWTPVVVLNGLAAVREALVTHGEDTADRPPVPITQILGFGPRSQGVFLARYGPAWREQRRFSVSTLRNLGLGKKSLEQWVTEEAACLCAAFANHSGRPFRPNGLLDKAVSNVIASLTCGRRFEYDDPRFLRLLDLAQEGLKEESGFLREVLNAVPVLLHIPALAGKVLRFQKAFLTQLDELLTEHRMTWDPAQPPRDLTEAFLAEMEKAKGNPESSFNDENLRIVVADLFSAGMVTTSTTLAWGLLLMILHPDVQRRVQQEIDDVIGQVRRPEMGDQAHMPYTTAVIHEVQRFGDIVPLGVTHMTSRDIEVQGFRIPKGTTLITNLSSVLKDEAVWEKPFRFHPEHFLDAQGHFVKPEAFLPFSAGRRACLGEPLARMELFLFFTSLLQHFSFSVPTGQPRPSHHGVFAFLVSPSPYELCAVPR

IP3-3K = details: PC12 cells, enhances neurite outgrowth; cited from earlier work
3T3L1 adipocytes = assay: Glycerol assay for lipolysis in adipocytes; format: cell-based; details: TNP 1 μM, isoproterenol 10 μM
In short: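 3T3-L1 preadipocytes were differentiated for 7 days. Adipocytes were pretreated 4 h with DMSO or 1 μM test compound in DMEM with 0.5% fatty-acid-free BSA. Medium was then replaced, with or without isoproterenol (10 μM), and compound was kept on throughout. Glycerol released into the medium was measured with a commercial kit.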

CYP2C9 = CYP2C9 (Homo sapiens, UniProt P11712); assay: CYP450 inhibition in human hepatic microsomes, CYP2C9; format: in vitro ADME; details: liver microsomes, probe tolbutamide (hydroxylation to hydroxytolbutamide)
Sequence of CYP2C9 (P11712 whole entry): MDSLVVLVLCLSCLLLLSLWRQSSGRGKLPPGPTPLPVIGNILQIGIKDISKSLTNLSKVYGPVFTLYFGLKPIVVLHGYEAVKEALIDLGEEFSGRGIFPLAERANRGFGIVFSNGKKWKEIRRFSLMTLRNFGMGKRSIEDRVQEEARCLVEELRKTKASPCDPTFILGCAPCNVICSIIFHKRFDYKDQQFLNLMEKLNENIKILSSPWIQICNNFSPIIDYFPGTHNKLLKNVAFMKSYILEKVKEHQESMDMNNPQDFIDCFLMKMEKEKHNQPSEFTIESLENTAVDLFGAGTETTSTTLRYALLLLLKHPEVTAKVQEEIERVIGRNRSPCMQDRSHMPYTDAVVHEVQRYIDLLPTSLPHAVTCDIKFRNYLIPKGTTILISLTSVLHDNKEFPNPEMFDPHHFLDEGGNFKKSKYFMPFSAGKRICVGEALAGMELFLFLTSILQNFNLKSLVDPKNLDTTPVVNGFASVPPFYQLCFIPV

71 unrelated kinases = details: cited from earlier work
[3] = Plasma and tissue availability after a single intraperitoneal TNP injection; format: in vivo, mice
In short: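 Chow-fed mice received a single i.p. injection (20 mg/kg) in DMSO:Tween 80:water (1:1:8). Plasma levels were followed 1–6 h after dosing. Liver, skeletal muscle, white and brown adipose tissue and brain were collected 6 h after dosing to measure tissue concentrations.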

[4] = Hepatic microsomal stability, human; format: in vitro ADME; details: liver microsomes, pH 7.4
In short: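 Test compound (1 μM) was incubated with liver microsomes (1 mg/ml) and 1 mM NADPH in 100 mM potassium phosphate, pH 7.4. Aliquots were taken at 0, 5, 10, 20, 40 and 60 min and analysed by LC-MS/MS. Loss of parent was expressed as half-life.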

DIO mice [5] = assay: Long-term TNP treatment of DIO mice at thermoneutral temperature; format: in vivo
In short: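 Following the initial phase, vehicle or test compound was injected for another 8 weeks, n = 6/group. Body weight was recorded weekly. ITT was done at week 4: 5 h fast, human insulin 0.75 U/kg i.p., tail-vein glucometer. At 8 weeks, mice were sacrificed after a 5 h fast. Cardiac-puncture serum was assayed for cholesterol and HDL by a metabolic core.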

[6] = Plasma protein binding, equilibrium dialysis, human; format: in vitro ADME
In short: (§1)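 Binding was measured by rapid equilibrium dialysis in triplicate, starting at 1 μM drug in the plasma chamber against PBS. Plates were shaken 6 h at 37 °C. Samples were matrix-matched to 1:1 plasma:PBS and quantified by LC-MS/MS. Fraction bound = ([plasma] − [PBS])/[plasma].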

cortical neurons = details: cited from earlier work
PP-IP5K = details: cited from earlier work
DIO WT mice = assay: Long-term TNP for reversal of DIO in WT mice; format: in vivo
In short: (§2)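 Inbred IP6K1-KO mice (seventh generation) and WT littermates, n = 4/group, received HFD for 8 weeks, then daily injections (10 mg/kg) with continued HFD for 10 weeks. GTT was done at week 5: 5 h fast, glucose 2 g/kg i.p., tail-vein glucometer readings including time 0. After 10 weeks, fat, lean and fluid masses were measured by LF-NMR, and mice were sacrificed after a 5 h fast.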

IP6K1-KO mice = assay: Long-term TNP for reversal of DIO in IP6K1-KO mice; format: in vivo
In short: as §2

[7] = Plasma protein binding, equilibrium dialysis, summary over species; format: in vitro ADME; details: human, mouse, rat
In short: as §1

[8] = 10 mg/kg BW daily, 5th week, CLAMS
[9] = 10 mg/kg BW daily, 10 weeks, WT
[10] = 10 mg/kg BW daily, 10 weeks, WT, vs vehicle
[11] = after 5 weeks of TNP treatment, WT

## O=[N+]([O-])c1ccc(CNc2nc(NCc3cccc(C(F)(F)F)c3)nc3[nH]cnc23)cc1 [TNP, N6-(4-nitrobenzyl)-N2-(3-(trifluoromethyl)benzyl)-9H-purine-2,6-diamine]
DIO mice [1]; single dose 20 mg/kg BW
  Blood glucose level: significantly reduces
  Glucose tolerance (GTT): significantly improves
  HFD induced increase in serum insulin: slightly reduces
  Serum TAG level: does not influence
  Serum cholesterol, HDL, and LDL levels: slightly reduces
DIO mice [1]; single injection 20 mg/kg BW, phospho S473/total Akt, ImageJ
  Increase in Akt S473 phosphorylation in IWAT, soleus muscle and liver: 2–3 fold
IP6Ks
  Potency on IP6Ks over IP3-3K: 70 fold
MIN6 cells
  Insulin secretion: reduces insulin secretion
CYP3A4
  inhibition at 10 μM: 98%
HFD-fed mice; 10 mg/kg BW daily
  Lean mass: unaltered
HFD-fed mice; [8]
  Average RER: unaltered
  Average activity: unaltered
  Energy expenditure (EE): higher EE especially during nighttime
  VO2 consumption: higher VO2 consumption
HFD-fed mice; 10 mg/kg BW daily, 7th week, vs vehicle
  Daily energy intake: similar
HFD-fed mice; 10 mg/kg BW daily, 8th and 9th week
  Glucose disposal following glucose (GTT) and insulin injections (ITT): efficient glucose disposals
HFD-fed mice; 10 mg/kg BW daily, after 10 weeks (injection stopped)
  Body weight gain: 2.9 g
HFD-fed mice; 10 mg/kg BW daily, after 10 weeks of HFD and TNP
  Body weight: 27.8 g
HFD-fed mice; 2 weeks after TNP withdrawal
  Glucose disposal following glucose injection (GTT): efficient glucose disposal
HFD-fed mice; 18-week, eight weeks after TNP withdrawal
  Body weight gain: 19.3 g
HFD-fed mice; 18-week, eight weeks after TNP withdrawal, HFD continued
  Body weight: 44.3 g
HFD-fed mice; four weeks after TNP withdrawal
  Glucose tolerance (GTT): become glucose intolerant
HFD-fed mice; onset of the experiment (before treatment)
  Body weight: 24.9 g
HFD-fed mice; weeks 10 to 18, TNP-withdrawn mice
  Weight gain during the withdrawal period: 16.4 g
[2]
  Ca2+ levels: slightly elevates
CYP2D6
  inhibition at 10 μM: 76%
IP3-3K
  Concentrations at which TNP inhibits IP3-3K: 20 to 40 µM
3T3L1 adipocytes
  Basal or isoproterenol induced lipolysis (glycerol release): does not influence
CYP2C9
  inhibition at 10 μM: 92%
71 unrelated kinases
  Effect on 71 unrelated kinases: does not influence
[3]; mice
  Crossing of the BBB: does not efficiently cross the BBB
[3]; mouse, plasma, ip, 20 mg/kg
  half-life: ~6 h
[3]; single dose 20 mg/kg i.p., chow fed mice, 1–6 h post-treatment
  TNP concentration in plasma: 5 to 10 µM
[4]
  half-life at 1 μM: 0.533 h
DIO mice [5]; 30 °C, after 4-weeks of TNP injection
  Glucose disposal following exogenous insulin treatment (ITT): significantly improved
DIO mice [5]; 30 °C, after 8-weeks of injection
  Average decrease in body weight: ~0.7 g
DIO mice [5]; thermoneutral temperature
  Serum levels of total cholesterol and HDL: unaltered at thermoneutral temperature
[6]
  fraction unbound at 6 h, 1 μM: 0.083
Cortical neurons
  Cytosolic Zn2+ levels: slightly elevates
PP-IP5K
  Effect on the 1-IP7 generating enzyme PP-IP5K: does not influence
DIO WT mice; 10 mg/kg BW daily, 10 weeks, DIO mice
  Testis morphology: unaltered
DIO WT mice; 10 mg/kg BW daily, 10 weeks, HFD-fed WT
  Serum insulin level: reduces serum insulin level
DIO WT mice; [9]
  Serum cholesterol level: reduces serum cholesterol level
  UCP1 expression: enhances UCP1 expression
DIO WT mice; [10]
  Liver weight: substantially less
  Total fat mass (QNMR): significantly less
DIO WT mice; 10 mg/kg BW daily, 10 weeks, vs vehicle
  Histological morphology and weight of heart and kidney: similar
DIO WT mice; 10 mg/kg BW daily, after 10-week of treatment, WT
  Reduction in body weight vs vehicle: ~10 g
DIO WT mice; 10 mg/kg BW daily, after 10 weeks of injection, DIO WT
  Body weight: 36.9 g
DIO WT mice; [11]
  Fasting blood glucose: reduces fasting blood glucose
  Glucose disposal (GTT): enhances glucose disposal
DIO WT mice; long-term TNP treatment, WT and IP6K1-KO mice, stereological analysis
  CA1 neuronal density: did not significantly alter
IP6K1-KO mice; 10 mg/kg BW daily, 10 weeks
  TNP mediated weight loss: resistant to Rev-TNP mediated weight loss
  Total fat, lean, and fluid masses: unaltered
IP6K1-KO mice; 10 mg/kg BW daily, after 10-week of treatment
  Body weight: ~33 g
IP6K1-KO mice; after 5 weeks of TNP treatment
  Glucose disposal (GTT): not altered
[7]
  fraction unbound at 6 h, 1 μM: 0.07 to 0.1
